Compound activity from PubChem BioAssay.
CAL PDZ FP-1 = untagged CAL PDZ binding inhibitors, primary screen, biochemical, fluorescence polarization, HTS. purified CAL PDZ, TMR-peptide fluorescence polarization, 1 h. inhibition, % at 24.9 µM. hit rate 0.92% among 300,000;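 active means mean inhibition of at least 30% with at least half of replicates also reaching 30%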;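 further: 0% = DMSO neutral control and 100% = excess unlabeled competitor peptide PRC23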
S100A4 inh HTS = inhibitors of S100A4-myosin IIA peptide binding, primary screen, biochemical, fluorescence polarization, TAMRA-MyoIIA peptide. Protein S100-A4 (Homo sapiens), P26447. hit rate 0.14% among 360,000. inhibition, % at 10.7 µM;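 active means mean inhibition of at least 70% across replicates, with every replicate also reaching that level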
Target sequence (P26447 whole entry, looked up): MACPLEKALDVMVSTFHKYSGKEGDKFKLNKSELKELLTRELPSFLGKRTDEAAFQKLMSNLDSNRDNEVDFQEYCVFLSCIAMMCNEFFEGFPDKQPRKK
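Test system – S100A4 monomer (human) · Compound – single-point compound testing · Schedule – 5 min incubation before reading · Probe or stimulus – TAMRA-labelled myosin IIA heavy-chain peptide probe, 5 nM · Benchmarks – neutral control DMSO, positive control TFP · Medium – Calcium-containing HEPES buffer, pH 7.2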
CDK5 p35 inh = inhibitors of human CDK5/p35 kinase, primary screen, biochemical, single concentration; Recombinant CDK5/p35, ADP-Glo luminescence, 60 min; inhibition, % at 10 µM; hit rate 0.01% among 330,000;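 active means highest replicate inhibition of at least 50% and at least 75% of replicates reaching 50%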;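 further: plate controls were DMSO neutral control for no effect and GW8510 at 10 µM for full effect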
CAL PDZ FP-2 = CAL PDZ peptide-binding inhibitors, primary screen, biochemical, fluorescence polarization, Cer-tagged CAL PDZ, HTS; purified CAL PDZ, TMR-peptide fluorescence polarization, 1 h; inhibition, % at 20 µM; hit rate 0.02% among 330,000; AID 504414, 2011;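 active means highest replicate inhibition of at least 40%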;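 further: plate controls were DMSO neutral control wells for no effect and unlabeled competitor peptide control wells for full effect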
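material = purified tagged CAL PDZ domain construct (CerCALP) | compound dosing = 20 µM, one dose | times = 1 h at RT | measured by = fluorescence polarization from S- and P-plane intensities, G-factor corrected | read-out = inhibition from polarization loss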
dFosB activator = activators of delta FosB homodimer, primary screen, biochemical, fluorescence polarization, TAMRA-CDK5 oligo, single point. Protein FosB (Mus musculus), P13346. purified delta FosB; percent of positive-control signal above neutral wells. activation, % at 25 µM. hit rate 0.99% among 340,000. AID 493131, 2011;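 active means mean activation above about 17%, with every replicate also reaching it, limit read from the data, passing the limit was not always enough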
Target sequence (P13346 whole entry, looked up): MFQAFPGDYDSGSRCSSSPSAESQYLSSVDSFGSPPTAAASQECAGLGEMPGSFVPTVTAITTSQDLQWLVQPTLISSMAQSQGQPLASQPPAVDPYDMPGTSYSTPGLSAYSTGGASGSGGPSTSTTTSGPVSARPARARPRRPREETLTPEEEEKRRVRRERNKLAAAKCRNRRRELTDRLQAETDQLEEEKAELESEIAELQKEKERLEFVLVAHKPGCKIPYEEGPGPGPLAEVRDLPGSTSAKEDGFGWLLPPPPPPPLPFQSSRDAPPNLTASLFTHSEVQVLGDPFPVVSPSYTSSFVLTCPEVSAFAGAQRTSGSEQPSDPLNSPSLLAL
Statin myotox sup = suppressors of statin myotoxicity in C2C12 myotubes, primary screen, cell-based, single point, plate reader; rescue of ATP level, % at 7.49 µM; C2C12 myotubes + simvastatin, ATP luminescence, 48 h; scaled: DMSO 0, geranylgeraniol control 100; hit rate 0.78% among 330,000; AID 602340, 2012;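 active means mean ATP rescue above about 67%, or every replicate alone reaching that limit, limit read from the data, passing the limit was not always enough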;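 further: myotubes were challenged with 10 µM simvastatin during compound exposure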
An asterisk follows results filed as active; nt = no result given. An excerpt weighted towards active compounds, which were near 2% of everything screened.

SMILES | CAL PDZ FP-1 | S100A4 inh HTS | CDK5 p35 inh | CAL PDZ FP-2 | dFosB activator | Statin myotox sup
Cc1ccccc1S(=O)(=O)NCC[C@H]1CC[C@H](NS(=O)(=O)c2ccccc2C)[C@H](CO)O1 | nt | 7 | nt | nt | nt | -6
COc1ccc(/C=C/c2nc(N)nc(-c3ccccc3O)n2)cc1OC | 1 | -3 | -2 | -2 | 10 | nt
CCN(CC)CCn1c2ccccc2c2nc3ccccc3nc21 | -2 | 0 | -1 | 0 | -33 | 21
O=C1CNC[C@@H]2[C@@H](c3ccc(C#CC4CCCC4)cc3)[C@H](CO)N12 | nt | -12 | nt | nt | nt | nt
Fc1ccc(C(c2nnnn2C2CCCC2)N2CCN(Cc3ccccc3)CC2)cc1 (stereo not given) | 1 | nt | 2 | -1 | -3 | 137*
CN1CCN(C(=O)/C(=C/c2cn(S(=O)(=O)N(C)C)c3ccccc23)NC(=O)c2ccccc2F)CC1 | 54* | -4 | 0 | -2 | -12 | -10
O=C(CNC(=O)N1CC(=O)Nc2ccccc21)NCc1ccccc1Cl | -2 | -3 | nt | -2 | 1 | 3
COc1ccc(NC(=O)c2cc(C)on2)cc1 | 4 | -5 | 1 | -1 | -3 | -5
COc1cc2c(cc1OC)C(c1cc3ccc(C)cc3[nH]c1=O)N(C(=O)c1ccco1)CC2 (stereo not given) | 41* | 0 | 0 | -2 | -8 | -2
CCOC(=O)Cn1c(=O)oc2cc(S(=O)(=O)N(C)Cc3ccccc3)ccc21 | 76* | -4 | -1 | 0 | -7 | -1
N#Cc1cc([N+](=O)[O-])ccc1NCCc1ccccn1 | -1 | -2 | 1 | -1 | -1 | nt
COc1cccc(Cn2nnc(C(=O)Nc3ccc(C)cc3)c2N)c1 | 1 | -1 | 1 | 1 | 16* | 3
CCC(CC)C(=O)NCCc1ccc(OC)c(OC)c1 | 60* | nt | nt | 0 | -3 | nt
Cc1cc2ccccc2n1CCNCc1c(C(=O)N2CCOCC2)nc2ccccn12 | 82* | -2 | -1 | 0 | -7 | nt
CN(CC(=O)Nc1cc(Cl)ccc1Cl)C1CCS(=O)(=O)C1 (stereo not given) | 0 | -1 | -6 | -3 | 5 | 2
CC(C)NC(=O)N(C)C[C@@H]1Oc2cc(-c3ccncc3)ccc2S(=O)(=O)N([C@@H](C)CO)C[C@@H]1C | nt | 2 | nt | nt | nt | -3
O=C(CC(=O)NCc1cccnc1)NCc1cccnc1 | -5 | nt | 0 | -1 | -2 | 111*
Cc1nnc(SCC(=O)c2ccc(S(=O)(=O)N3CCOCC3)cc2)n1-c1ccccc1 | 73* | nt | 0 | 1 | 0 | -6
CSc1nc(-c2ccco2)nn1S(=O)(=O)c1ccc(C)cc1 | nt | 4 | 0 | 0 | -4 | -3
COc1ccccc1C(=O)NNC(=O)c1ccc(O)cc1 | nt | 2 | nt | nt | nt | -4
FC(F)Oc1ccc(NC(=S)NCc2nc3ccccc3[nH]2)cc1 | 41* | -2 | 0 | -2 | -7 | nt
CCOC(=O)CNC=C(C(=O)OCC)C(=O)OCC | 1 | nt | 1 | 0 | -4 | 25
CSc1ccccc1OCc1cc(C(=O)N2CCN(c3ccccc3)CC2C)no1 (stereo not given) | 69* | -2 | 1 | 0 | -9 | 14
COc1ccc(N2CCN(C(c3cc4cc(C)ccc4[nH]c3=O)c3nnnn3Cc3ccccc3)CC2)cc1 (stereo not given) | -1 | nt | 1 | 0 | -9 | 75*
O=C(Nn1c(C2CCCCC2)nc2ccccc2c1=O)c1cc(Cl)ccc1[N+](=O)[O-] | -3 | 5 | 0 | 0 | 1 | -1
SMILES | CAL PDZ FP-1 | S100A4 inh HTS | CDK5 p35 inh | CAL PDZ FP-2 | dFosB activator | Statin myotox sup
CCCNC(=O)Nc1ccc2c(c1)OC[C@@H](C)N(C(=O)C1CC1)C[C@H](C)[C@@H](OC)CN(C)C2=O | nt | 98* | nt | nt | nt | -2
O=[N+]([O-])c1ccc2[nH]nc(-c3ccccc3)c2c1 | -1 | nt | 0 | -3 | -5 | nt
C[C@H](CO)N1C[C@H](C)[C@@H](CN(C)C(=O)NC2CCCCC2)OCc2cnnn2CCCC1=O | nt | 28 | nt | nt | nt | 1
O=S(=O)(c1ccc2c(c1)OCCO2)N(Cc1ccc(F)cc1)Cc1nnc(-c2cccs2)o1 | 43* | nt | -1 | -2 | -11 | -6
Cc1nc2c3cc(Cl)ccc3n(CCN3CCOCC3)c2s1 | 47* | -2 | 1 | 0 | -3 | nt
OCc1nc2ccccc2n1CCCCOc1ccccc1 | nt | -6 | -7 | -1 | -3 | 5
O=C(Cc1ccccn1)NCC[C@H]1CC[C@@H](NC(=O)Nc2ccc(F)cc2)[C@H](CO)O1 | nt | 3 | nt | nt | nt | -4
COc1ccc(NC(=O)Nc2ccc3c(c2)C(=O)N([C@@H](C)CO)C[C@H](C)[C@H](CN(C)C(=O)C2CCCCC2)OCCCC[C@H](C)O3)cc1 | nt | 4 | nt | nt | nt | 79*
Cc1ccc2nc(-c3cccc(NC(=O)c4ccc5c(c4)OCCO5)c3)oc2c1 | -2 | -2 | 3 | -1 | -10 | 110*
COc1ccccc1NC(=O)CSc1nc2[nH]ncc2c(=O)[nH]1 | nt | 0 | -2 | 0 | 0 | nt
C[C@H](CO)N1C[C@H](C)[C@@H](CN(C)CC2CCCC2)Oc2ncc(C#Cc3ccncc3)cc2C1=O | nt | -10 | nt | nt | nt | 103*
Cc1ccccc1C(=O)Nc1nc(-c2cccnc2)cs1 | 0 | 2 | -2 | -2 | 8 | -6
CCCn1nnnc1SCC(=O)N1CCCCC1 | 14 | 34 | -1 | -3 | -4 | 3
COc1ccc(S(=O)(=O)N2CCOCC2)cc1C(C)C | 5 | nt | -1 | -2 | -10 | 10
COCCN=C1N[C@@H](c2ccccc2)C(C(=O)OC)=C(C)N1Cc1ccccc1 | -4 | 0 | 0 | -1 | -3 | 110*
Cc1cc(/C=C(\C#N)C(=O)NC2CC2)c(C)[nH]1 | 1 | nt | 1 | -1 | -1 | nt
O=S(=O)(NCC1CCCO1)c1ccc(Br)cc1 (stereo not given) | -2 | 0 | 0 | 0 | 1 | 5
CC1Cc2ccccc2N1C(=O)CSc1nnc(Cc2ccccc2)n1CCc1ccccc1 (stereo not given) | -3 | nt | 1 | -2 | -16 | 113*
COCCCn1cnc2c(c1=O)c1nc3ccccc3nc1n2-c1ccccc1 | 0 | nt | 1 | -1 | -10 | 127*
O=C(COc1ccc(Cl)cc1Cl)Nc1cccc(-c2ccc(N3CCOCC3)nn2)c1 | -6 | -4 | 0 | -2 | 12 | -65
O=C(COC(=O)c1ccccc1O)Nc1cccc(S(=O)(=O)NC2=NCCCCC2)c1 | 35* | -4 | 2 | -2 | -12 | -6
COc1cc([N+](=O)[O-])ccc1NC(=O)CSc1ccccn1 | 2 | nt | -3 | -1 | -5 | nt
